Reference: ChEMBL document CHEMBL4828708 (Eur J Med Chem, 2021)
Activity calls are given as the source filed them. The calls are words filed in the database; no cut-off is given here.

How the values were obtained:
Adenosine receptor A3 = molecular target: T1, Adenosine receptor A3 (Homo sapiens, UniProt P0DMS8); assay: Displacement of [3H]NECA from human adenosine A3 receptor expressed in HeLa cell membrane incubated for 180 mins by microplate beta scintillation counting based radioligand inhibition assay; type: cell membranes
T1 sequence (P0DMS8 whole entry): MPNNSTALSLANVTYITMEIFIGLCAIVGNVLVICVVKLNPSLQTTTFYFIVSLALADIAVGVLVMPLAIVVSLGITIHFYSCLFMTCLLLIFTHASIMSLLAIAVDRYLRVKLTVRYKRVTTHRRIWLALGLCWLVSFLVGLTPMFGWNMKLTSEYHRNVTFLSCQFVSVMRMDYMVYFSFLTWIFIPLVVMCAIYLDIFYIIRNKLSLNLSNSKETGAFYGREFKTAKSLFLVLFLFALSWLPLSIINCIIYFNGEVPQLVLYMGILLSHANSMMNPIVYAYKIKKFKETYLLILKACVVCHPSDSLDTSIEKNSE

Adenosine receptor A1 = molecular target: T2, Adenosine receptor A1 (Homo sapiens, UniProt P30542); assay: Displacement [3H]DPCPX from human adenosine A1 receptor expressed in CHO cell membrane incubated for 60 mins by microplate beta scintillation counting based radioligand inhibition assay; type: cell membranes
T2 sequence (P30542 whole entry): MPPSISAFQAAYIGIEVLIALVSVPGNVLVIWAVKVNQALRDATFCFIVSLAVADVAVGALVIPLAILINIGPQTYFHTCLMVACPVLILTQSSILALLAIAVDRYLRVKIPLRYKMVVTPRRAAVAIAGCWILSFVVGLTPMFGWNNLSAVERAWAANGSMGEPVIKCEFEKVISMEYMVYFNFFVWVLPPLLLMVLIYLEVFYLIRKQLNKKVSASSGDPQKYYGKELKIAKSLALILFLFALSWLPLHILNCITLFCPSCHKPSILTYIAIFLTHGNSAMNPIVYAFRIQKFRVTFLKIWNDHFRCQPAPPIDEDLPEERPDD

Blood [1] = assay: Inhibition of thrombus in human whole blood measured after 10 mins by microscopic analysis; type: functional, tissue-based
How it was run: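 Citrated human blood labelled with anti-CD61-PE, given compound or 0.1% DMSO 5 min beforehand, recalcified with 1 mM CaCl2, then perfused through type I collagen-coated channels at 20 dyn/cm2 for 5 min. Fluorescent thrombus area summed per donor (thrombi >50 μm2). Paired t-test, n = 9.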

Blood [2] = assay: Inhibition of ADP-stimulated platelet aggregation in human whole blood assessed as decrease in platelet activation measured upto 15 mins by whole blood aggregometry assay; type: functional, tissue-based
How it was run: (§1)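 Human whole blood was pre-incubated 5 min with compound dissolved in 0.1% DMSO, or with 0.1% DMSO alone. Test concentrations were 10, 30 or 50 μM. Aggregation was triggered with 6.4 μM ADP or 1 μg/mL collagen and monitored for up to 15 min on a five-channel Multiplate analyzer. Read-out was area under the aggregation curve, n = 13 donors, paired Student's t-test.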

Adenosine receptor A2a [3] = molecular target: T3, Adenosine receptor A2a (Homo sapiens, UniProt P29274); assay: Displacement of [3H]CGS21680 from human adenosine A2A receptor expressed in HEK293 cell membrane incubated for 30 mins by microplate beta scintillation counting based radioligand inhibition assay
T3 sequence (P29274 whole entry): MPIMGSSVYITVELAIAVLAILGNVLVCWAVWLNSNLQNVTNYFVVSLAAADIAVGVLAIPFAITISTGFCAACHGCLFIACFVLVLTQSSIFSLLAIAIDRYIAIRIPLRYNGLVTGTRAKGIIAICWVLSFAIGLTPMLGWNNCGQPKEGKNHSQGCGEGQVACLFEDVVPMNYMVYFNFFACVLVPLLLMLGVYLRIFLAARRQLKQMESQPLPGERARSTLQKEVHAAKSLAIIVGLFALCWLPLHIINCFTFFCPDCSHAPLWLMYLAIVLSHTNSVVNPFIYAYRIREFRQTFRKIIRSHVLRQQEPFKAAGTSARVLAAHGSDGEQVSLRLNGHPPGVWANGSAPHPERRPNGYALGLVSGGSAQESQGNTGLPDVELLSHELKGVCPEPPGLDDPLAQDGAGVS

[4] = molecular target: T4, Adenosine receptor A3 (Homo sapiens) (UniProt P0DMS8); assay: Displacement of [3H]NECA from human adenosine A3 receptor expressed in HEK293 cell membrane at 10 uM incubated for 180 mins by microplate beta scintillation counting based radioligand inhibition assay relative to control
T4 sequence (whole entry): T1 sequence (P0DMS8 whole entry)

[5] = molecular target: T5, Adenosine receptor A2b (Homo sapiens) (UniProt P29275); assay: Displacement of [3H]DPCPX from human adenosine A2B receptor expressed in HEK cell membrane at 10 uM incubated for 30 mins by microplate beta scintillation counting based radioligand inhibition assay relative to control; type: cell membranes; conditions: HEK293
T5 sequence (whole entry): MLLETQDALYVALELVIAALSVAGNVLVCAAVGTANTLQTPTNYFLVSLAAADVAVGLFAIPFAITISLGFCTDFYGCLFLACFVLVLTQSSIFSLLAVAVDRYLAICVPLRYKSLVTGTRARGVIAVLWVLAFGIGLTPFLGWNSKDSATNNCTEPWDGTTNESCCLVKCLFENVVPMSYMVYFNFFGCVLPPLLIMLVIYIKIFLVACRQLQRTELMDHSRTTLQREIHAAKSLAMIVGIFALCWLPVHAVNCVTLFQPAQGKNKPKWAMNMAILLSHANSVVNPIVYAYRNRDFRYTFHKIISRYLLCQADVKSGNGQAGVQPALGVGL

Adenosine receptor A2a [6] = molecular target: T3, Adenosine receptor A2a; assay: Displacement of [3H]ZM241385 from human adenosine A2A receptor expressed in HeLa cells by beta scintillation counting analysis; type: cell-based
Adenosine receptor A2b = molecular target: T6, Adenosine receptor A2b (Homo sapiens, UniProt P29275); assay: Displacement of [3H]DPCPX from human adenosine A2B receptor expressed in HEK cell membrane incubated for 30 mins by microplate beta scintillation counting based radioligand inhibition assay; type: cell membranes
T6 sequence (P29275 whole entry): T5 sequence (whole entry)

Blood [7] = assay: Inhibition of collagen-stimulated platelet aggregation in human whole blood assessed as decrease in platelet activation measured upto 15 mins by whole blood aggregometry assay; type: functional, tissue-based; how it was run: as §1

Compound | Ki (Adenosine receptor A3) [nM] | Ki (Adenosine receptor A1) [nM] | inhibition [4] [%] | other results
Nc1ncnc2c1nc(C#Cc1ccccc1)n2[C@@H]1O[C@H](CO)[C@@H](O)[C@H]1O | 856 | – | – | –
Nc1nc(C#Cc2ccccc2)nc2c1ncn2[C@@H]1O[C@H](CO)[C@@H](O)[C@H]1O | 42 | 646 | – | Ki (Adenosine receptor A2a [3]): 1040 nM
Nc1nc(C#Cc2ccccc2)nc2c1ncn2[C@@H]1O[C@H](CO)[C@@H](O)[C@@H]1O | 1230 | – | – | –
Nc1ncnc2c1nc(C#Cc1ccccc1)n2[C@H]1C[C@H](O)[C@@H](CO)O1 | 879 | – | – | Ki (Adenosine receptor A2a [3]): 1990 nM
OC[C@H]1O[C@@H](n2cnc3c(NCCCc4ccccc4)nc(Cl)nc32)C[C@@H]1O | 8770 | 13300 | – | inhibition [5]: 1%
Nc1ncnc2c1ncn2[C@H]1C[C@H](O)[C@@H](CO)O1 | – | – | 5 | inhibition [5]: 12%

The next lines start with results.

Ki (Adenosine receptor A3) [nM] | Ki (Adenosine receptor A1) [nM] | inhibition [4] [%] | Compound | other results
8610 | 1940 | – | Nc1nc(CCc2ccccc2)nc2c1ncn2[C@@H]1O[C@H](CO)[C@@H](O)[C@H]1O | –
– | 864 | – | OC[C@H]1O[C@@H](n2cnc3c(NCCCCc4ccccc4)ncnc32)[C@H](O)[C@@H]1O | –
54.6 | 78.8 | – | OC[C@H]1O[C@@H](n2cnc3c(NCCCc4ccccc4)ncnc32)[C@H](O)[C@@H]1O | inhibition (Blood [1]): Active; inhibition (Blood [2]): Active
– | – | 54 | Nc1nc(CCc2ccccc2)nc2c1ncn2[C@@H]1O[C@H](CO)[C@@H](O)[C@@H]1O | –
4.5 | – | – | CCNC(=O)[C@H]1O[C@@H](n2cnc3c(NCCCc4ccccc4)ncnc32)[C@H](O)[C@@H]1O | IC50 (Adenosine receptor A2a [6]): 14600 nM; inhibition (Blood [2]): Active; Ki (Adenosine receptor A2b): 1380 nM; inhibition (Blood [7]): Active
– | 803 | – | CCNC(=O)[C@H]1O[C@@H](n2cnc3c(NCCCCc4ccccc4)ncnc32)[C@H](O)[C@@H]1O | –
– | – | 8 | Nc1ncnc2c1nc(CCc1ccccc1)n2[C@@H]1O[C@H](CO)[C@@H](O)[C@H]1O | –
– | – | 44 | Nc1ncnc2c1nc(CCc1ccccc1)n2[C@H]1C[C@H](O)[C@@H](CO)O1 | –
– | – | 29 | Nc1ncnc2c1ncn2[C@@H]1O[C@H](CO)[C@@H](O)[C@H]1OCOCCCc1ccccc1 | –
